# Measured values gathered from unrelated publications.
# Protocols differ between the studies behind these lines. pIC50: −log10 of the molar value.
# Organism: Mycobacterium tuberculosis
Structure (SMILES),effect on,method,strain,concentration,time,quantity,result
COC(=O)c1cc(-c2cccc(NC(=O)Nc3ccc(F)cc3F)c2)on1,microbial growth,,ATCC27294 H37RV,,7 days,MIC,1 µg/mL
CO[C@H]1/C=C/O[C@@]2(C)Oc3c(C)c(O)c4c(O)c(c(/C=N/N5CCN(C)CC5)c(O)c4c3C2=O)NC(=O)/C(C)=C\C=C\[C@H](C)[C@H](O)[C@@H](C)[C@@H](O)[C@@H](C)[C@H](OC(C)=O)[C@@H]1C,microbial growth,,ERDMAN,,,IC90,35 nM
COC(=O)c1cc(-c2cccc(NC(=O)NCc3ccccc3)c2)on1,microbial growth,,ATCC27294 H37RV,,7 days,MIC,4 µg/mL
CO[C@H]1/C=C/O[C@@]2(C)Oc3c(C)c(O)c4c(O)c(c(/C=N/N5CCN(C)CC5)c(O)c4c3C2=O)NC(=O)/C(C)=C\C=C\[C@H](C)[C@H](O)[C@@H](C)[C@@H](O)[C@@H](C)[C@H](OC(C)=O)[C@@H]1C,microbial growth,,H37RV,,,pIC50,8.40
[H]/N=C(/N)N[C@H]1[C@H](O)[C@@H](O)[C@H](O[C@@H]2O[C@@H](C)[C@](O)(C=O)[C@H]2O[C@@H]2O[C@@H](CO)[C@H](O)[C@@H](O)[C@@H]2NC)[C@@H](N/C(N)=N\[H])[C@@H]1O,microbial growth,,H37RV,,,pIC50,6.70
COC(=O)c1cc(-c2cccc(NC(=O)Nc3c(C)cccc3C)c2)on1,microbial growth,,ATCC27294 H37RV,,7 days,MIC,64 µg/mL
NNC(=O)c1ccncc1,microbial killing,,H37RV,,7 days,MBC,30.7 µg/mL
Cc1ccc(NC(=O)c2cccc(C(F)(F)F)c2)cc1Nc1nccn1-c1cc(NN2CCN(C)CC2)ncn1,microbial growth,,H37RV,,,MIC50,9.67 µM
CCOC(=O)c1c(NC(=O)c2c(F)c(F)c(F)c(F)c2F)sc2c1CCN(CC)C2,microbial growth,,H37RV,,,MIC90,0.23 µM
CCc1nc2ccc(Cl)cn2c1C(=O)NCc1ccc(N2CCC(c3ccc(OC(F)(F)F)cc3)CC2)cc1,microbial growth,,H37RV,,,MIC90,0.02 µM
O=C(C[n+]1cn(Cc2cccc(Cn3c[n+](CC(=O)c4ccc([N+](=O)[O-])cc4)c4ccccc43)n2)c2ccccc21)c1ccc([N+](=O)[O-])cc1,microbial killing,,H37RV,,21 days,MBC,50 µM
CCc1nc2ccc(Cl)cn2c1C(=O)NCc1ccc(N2CCC(c3ccc(OC(F)(F)F)cc3)CC2)cc1,microbial growth,,ERDMAN,,,pIC50,8.51
O=C(C[n+]1ccn(Cc2cccc(Cn3cc[n+](CC(=O)c4ccc([N+](=O)[O-])cc4)c3)n2)c1)c1ccc([N+](=O)[O-])cc1,microbial killing,,H37RV,,21 days,MBC,100 µM
COC(=O)c1cc(-c2cccc(NC(=O)Nc3ccc(C(F)(F)F)cc3)c2)on1,microbial growth,,ATCC27294 H37RV,,7 days,MIC,0.5 µg/mL
CC[C@@H](CO)NCCN[C@@H](CC)CO,microbial growth,,H37RV,,,IC90,4610 nM
Cc1ccc(NC(=O)c2cc(N3CCNCC3)cc(C(F)(F)F)c2)cc1Nc1nccn1-c1cc(NC2CC2)ncn1,microbial growth,,H37RV,,,MIC50,0.63 µM
O=C(C[n+]1cn(Cc2cccc(Cn3c[n+](CC(=O)c4ccccc4)c4ccccc43)n2)c2ccccc21)c1ccccc1,microbial killing,,H37RV,,21 days,MBC,100 µM
CCCCCCC#Cc1cncc(-c2nnc(SCc3ccc([N+](=O)[O-])o3)n2C2CC2)c1,microbial growth,,ERDMAN,,,pIC50,7.32
CNc1cc(-n2nc(C(=O)NCCN3C(C)CCCC3C)cc2Nc2cc(NC(=O)c3cncc(C(C)(C)C)c3)ccc2C)ncn1 (centres unmarked),microbial killing,,H37RV,,5 days,MBC,1.25 to 2.5 µM
CCCCCCC#Cc1cncc(-c2nnc(SCc3ccc(C#N)cc3)n2C)c1,microbial growth,,,,,pIC50,5.64
Cc1cn(-c2cc(C(=O)Nc3ccc(C)c(Nc4nccn4-c4cc(NC5CC5)ncn4)c3)cc(C(F)(F)F)c2)cn1,microbial killing,,H37RV,,5 days,MBC,2.5 to 5 µM
NNC(=O)c1ccncc1,microbial growth,,ERDMAN,,,IC90,> 1000 nM
O=[N+]([O-])c1ccc(/C(O)=C/C(=S)S)cc1,microbial killing,,ATCC27294 H37RV,,,MBC,31.2 µg/mL
CCCCCCC#Cc1cncc(-c2nnc(SCc3ccc([N+](=O)[O-])cc3)n2C)c1,microbial growth,,,,,pIC50,5.89
CC(N)(CO)C(=O)Nc1ccc(C(=O)Nc2ccnc(=O)[nH]2)cc1 (centres unmarked),microbial growth,,H37RA,,,pIC50,< 4.00
CCCCCCC#Cc1cncc(-c2nnc(SCc3ccc(Cl)c(F)c3)n2C)c1,microbial growth,,ERDMAN,,,IC90,13000 nM
CO[C@H]1/C=C/O[C@@]2(C)Oc3c(C)c(O)c4c(O)c(c(/C=N/N5CCN(C)CC5)c(O)c4c3C2=O)NC(=O)/C(C)=C\C=C\[C@H](C)[C@H](O)[C@@H](C)[C@@H](O)[C@@H](C)[C@H](OC(C)=O)[C@@H]1C,microbial growth,,H37RV,12.5 µg/mL,,inhibition,97%
CCCCCCC#Cc1cncc(-c2nnc(SCc3cc([N+](=O)[O-])cc([N+](=O)[O-])c3)n2C)c1,microbial growth,,ERDMAN,,,IC90,440 nM
O=[N+]([O-])c1cc2cc3ccc4oc([N+](=O)[O-])cc4c3cc2o1,microbial killing,resazurin,H37RV,,,MBC,0.5 µg/mL
